Test results reported in ChEMBL document CHEMBL3352584, “Novel DNA gyrase inhibiting spiropyrimidinetriones with a benzisoxazole scaffold: SAR and in vivo characterization” (J Med Chem, 2014).
Values after ≈ are worked out from the molar mass of the structure shown.

Assays:
Streptococcus pneumoniae = assay: Antimicrobial activity against wild-type Streptococcus pneumoniae 548 by broth microdilution method; assay type: functional
How it was run: (§1)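 Broth microdilution following CLSI guidelines. Values under 12.5 μM are averages of three or more replicates.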

Staphylococcus aureus [1] = assay: Inhibition of DNA synthesis in methicillin-sensitive Staphylococcus aureus by [3H]-thymidine incorporation assay; assay type: functional, organism-based
[2] = Bioavailability in mouse at 3 mg/kg, iv or at 10 mg/kg, po by LC-MS/MS method; assay type: ADME, organism-based; conditions: in vivo
How it was run: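 Male mice (CD-1) or male Wistar Hannover rats, three per experiment, given a 15 min iv infusion at 3 mg/kg or oral dosing at 10 mg/kg. Vehicle was DMA:TEG:saline 40/40/20 for mice and meglumine/cyclodextrin for rats. Serial jugular blood was taken over 0–24 h, plasma analysed by LC-MS/MS, and a noncompartmental analysis used. Mean values are given.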

Rattus norvegicus = assay: Toxicity in Wistar Hannover rat at 250 to 500 mg/kg, po administered once daily for 14 days; assay type: organism-based; design: dose 250-500 mg/kg, route oral; conditions: in vivo, 336 h
How it was run: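 Repeat-dose oral study in Wistar Hannover rats, three males and three females per group, dosed once daily for 14 days at 0, 250, 500 or 750 mg/kg/day and necropsied on day 15. Endpoints were clinical signs, body weight, food intake, temperature, hematology, plasma chemistry, toxicokinetics, and gross and microscopic pathology.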

Staphylococcus aureus [3] = assay: Antimicrobial activity against methicillin-sensitive Staphylococcus aureus ARC516 infected in immunocompetant mouse administered as single ip dose starting 2 hrs after infection; assay type: functional, organism-based
Staphylococcus aureus [4] = assay: Antimicrobial activity against methicillin-sensitive Staphylococcus aureus ARC516 infected in immunocompetant mouse assessed as reduction in CFU at AUC of 70 ug.hr/mL compound administered as single ip dose starting 2 hrs after infection relative to untreated control; assay type: functional
How it was run: (§2)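 CD-1 mouse thighs were infected with mid-log S. aureus ARC516 at a target inoculum of 5 × 10⁵ CFU. Groups of five received IP compound in DMA:TEG:saline 40/40/20%, starting 2 h post-infection; a vehicle group served as control. Mice were killed 24 h after treatment start, and thigh homogenates were plated on tryptic soy agar (37 °C, overnight) for CFU/g. Free exposure was corrected for mouse plasma protein binding.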

Staphylococcus aureus [5] = assay: Antimicrobial activity against methicillin-sensitive Staphylococcus aureus ARC516 infected in immunocompetant mouse assessed as reduction in CFU at free AUC of 13 ug.hr/mL compound administered as single ip dose starting 2 hrs after infection relative to untreated control; assay type: functional; how it was run: as §2
[6] = Cmax in Wistar Hannover rat at 750 mg/kg, po dosed once daily for 14 days measured on day 14; assay type: ADME, organism-based; design: dose 750 mg/kg, route oral; conditions: in vivo
How it was run: (§3)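 Wistar Hannover rats, 2 males and 2 females per dose, dosed orally once daily for 14 days at 250, 500 or 750 mg/kg/day. Vehicle was 0.2 M meglumine/20% hydroxypropyl-β-cyclodextrin. Blood was sampled on day 14 and exposure measured in blood. Animals were killed after sampling without necropsy.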

[7] = AUC in Wistar Hannover rat at 500 mg/kg, po dosed once daily for 14 days measured on day 14; assay type: ADME, organism-based; design: dose 500 mg/kg, route oral; conditions: plasma; how it was run: as §3
Staphylococcus aureus [8] = assay: Antimicrobial activity against methicillin-resistant and quinolone-resistant Staphylococcus aureus by broth microdilution method; assay type: functional; how it was run: as §1
Haemophilus influenzae = assay: Antimicrobial activity against Haemophilus influenzae by broth microdilution method; assay type: functional; how it was run: as §1
Staphylococcus aureus [9] = assay: Antimicrobial activity against Staphylococcus aureus 2792 harboring wild-type GyrA and GyrB R144A mutant by broth microdilution method; assay type: functional

## Cc1noc2c(F)c3c(cc12)CC1(C(=O)NC(=O)NC1=O)[C@H]1[C@H](C)O[C@H](C)CN31
Streptococcus pneumoniae
  MIC: 4 µg/mL (≈ 9.94 µM)
Staphylococcus aureus [1]
  IC50: 0.06 µg/mL (≈ 0.149 µM)
[2]
  bioavailability: 58%
Rattus norvegicus
  Activity: Non-toxic
Staphylococcus aureus [3]
  Activity: Dose-dependent effect
Staphylococcus aureus [4]
  fold change (FC): 3
Staphylococcus aureus [5]
  fold change (FC): 3
[6]
  Cmax: 487 µM
[7]
  AUC at 336 h: 4400 µM·h
Staphylococcus aureus [8]
  MIC: 2 µM (≈ 0.805 µg/mL)
Haemophilus influenzae
  MIC: 1 µM (≈ 0.402 µg/mL)
Staphylococcus aureus [9]
  MIC: 0.5 µg/mL (≈ 1.24 µM)
